Data as given in publication PMC10809330 (RSC Medicinal Chemistry, 2023).

Assays:
TAK1 = biological target: T1, TAK1 (Homo sapiens, UniProt O43318); test: TAK1 ADP-Glo kinase assay; format: biochemical; conditions: for TAK1 kinase inhibition: compound 500 nM
T1 sequence (O43318 1-303 limits assumed): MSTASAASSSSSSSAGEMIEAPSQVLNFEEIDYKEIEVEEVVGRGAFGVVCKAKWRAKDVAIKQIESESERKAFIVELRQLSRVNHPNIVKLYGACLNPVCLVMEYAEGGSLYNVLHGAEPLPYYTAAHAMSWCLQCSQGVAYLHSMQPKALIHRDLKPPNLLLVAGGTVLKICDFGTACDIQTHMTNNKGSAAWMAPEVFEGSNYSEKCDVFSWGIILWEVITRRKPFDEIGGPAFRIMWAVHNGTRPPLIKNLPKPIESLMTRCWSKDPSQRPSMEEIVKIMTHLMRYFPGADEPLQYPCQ
Summary of the method: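 Tiered TAK1 screen using the ADP-Glo kinase assay. Test compounds were first tested at 500 nM. Those exceeding 50% enzyme inhibition were retested at 100 nM, then at 20 nM. Values are means of triplicates with SD.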

[1] = tested on: phosphorylated TAK1 (S412); test: pTAK1; format: cell-based, murine; conditions: MPC-11 cells, 0.1 or 0.5 μM, 48 h, western blot
Summary of the method: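 MPC-11 cells were seeded at 0.5–1 × 10^6, left 24 h, then treated with test compound at 0.1 or 0.5 μM or DMSO for 48 h. Cells were lysed in RIPA (pH 7.4) with protease inhibitors and 1 mM PMSF, and protein was measured by BCA. Lysates were run on 10% SDS-PAGE and blotted to PVDF. Blots were probed overnight at 4 °C for pTAK1, TAK1 and β-actin, then with HRP secondaries for 2 h at 24 °C. Detection was by chemiluminescence, with bands quantified relative to actin.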

MPC-11 cells = test: Cell viability assay; format: cell-based, murine; conditions: compound 200 nM
Summary of the method: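 MPC-11 cells were grown in DMEM with 10% FBS at 37 °C under 5% CO2 and kept below 10 passages. Cells were seeded at 4–5 × 10^3 per well, left 24 h, then exposed to test compound (screened at 1 and 0.2 μM) for 72 h. CellTiter-Blue was added for 3 h and fluorescence read at 560/590 nm. Runs were in triplicate, normalised to DMSO-treated cells.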

PKAC alpha = PKAC alpha (Homo sapiens, UniProt P17612); test: KinomeScan PKAC alpha; format: binding; conditions: in words
kinase anti-targets = test: KinomeScan profiling, kinase anti-targets; format: binding; conditions: Eurofins KinomeScan; KIT, ZAP70, JAK2, RET, KDR, PDGFR, FGFR, EGFR, BRAF, AKT, AURKA or B

SMILES | TAK1 kinase inhibition (TAK1) | also measured
C[C@@H]1CN(c2ccc3ncc(-c4ccc5cn[nH]c5c4)n3n2)C[C@H](C)O1 [Compound 21, (2S,6R)-4-(3-(1H-Indazol-6-yl)imidazo[1,2-b]pyridazin-6-yl)-2,6-dimethylmorpholine] |  | inhibition at 0.5 µM (TAK1; read-out: TAK1 kinase inhibition, compound 500 nM): < 50%
C[C@@H]1CN(c2ccc3ncc(-c4cccc(S(C)(=O)=O)c4)n3n2)C[C@H](C)O1 [Compound 8, (2S,6R)-2,6-Dimethyl-4-(3-(3-(methylsulfonyl)phenyl)imidazo[1,2-b]pyridazin-6-yl)morpholine] | moderate kinase inhibition | 
C[C@@H]1CN(c2ccc3ncc(-c4cccc(C#N)c4)n3n2)C[C@H](C)O1 [Compound 19, 3-(6-((2S,6R)-2,6-Dimethylmorpholino)imidazo[1,2-b]pyridazin-3-yl)benzonitrile] | negligible kinase inhibition | 
CCCn1/c(=N/C(=O)c2cccc(C(N)=O)c2)[nH]c2ccccc21 [Takinib, reference compound] |  | levels of phosphorylated TAK1 (S412) compared to DMSO control [1]: did not show a significant difference
Cc1n[nH]c2ccc(-c3cnc4ccc(N5CCO[C@@H](C)C5)nn34)cc12 [Compound 33, (S)-2-Methyl-4-(3-(3-methyl-1H-indazol-5-yl)imidazo[1,2-b]pyridazin-6-yl)morpholine] |  | inhibition of MPC-11 (MPC-11 cells): inactive
C[C@@H]1CN(c2ccc3ncc(-c4ccc(C(N)=O)cc4)n3n2)C[C@H](C)O1 [Compound 12, 4-(6-((2S,6R)-2,6-Dimethylmorpholino)imidazo[1,2-b]pyridazin-3-yl)benzamide] |  | inhibition of TAK1 (TAK1; compound 100 nM): decrease in TAK1 kinase inhibition compared to the previous screening
C[C@@H]1CN(c2ccc3ncc(-c4ccc(C#N)cc4)n3n2)C[C@H](C)O1 [Compound 6, 4-(6-((2S,6R)-2,6-Dimethylmorpholino)imidazo[1,2-b]pyridazin-3-yl)benzonitrile] | moderate kinase inhibition | 
C[C@@H]1CN(c2ccc3ncc(-c4ccc(C(F)(F)F)cc4)n3n2)C[C@H](C)O1 [Compound 7, (2S,6R)-2,6-Dimethyl-4-(3-(4-(trifluoromethyl)phenyl)imidazo[1,2-b]pyridazin-6-yl)morpholine] | moderate kinase inhibition | 
C[C@@H]1CN(c2ccc3ncc(-c4ccc(OC(F)(F)F)cc4)n3n2)C[C@H](C)O1 [Compound 11, (2S,6R)-2,6-Dimethyl-4-(3-(4-(trifluoromethoxy)phenyl)imidazo[1,2-b]pyridazin-6-yl)morpholine] | negligible kinase inhibition | 
Cc1n[nH]c2ccc(-c3cnc4ccc(N5C[C@@H](C)O[C@@H](C)C5)nn34)cc12 [Compound 3, (2S,6R)-2,6-Dimethyl-4-(3-(3-methyl-1H-indazol-5-yl)imidazo[1,2-b]pyridazin-6-yl)morpholine] |  | levels of phosphorylated TAK1 (S412) compared to DMSO control [1]: successful in reducing levels of phosphorylated TAK1 (S412)
C[C@@H]1CN(c2ccc3ncc(-c4ccc(F)cc4)n3n2)C[C@H](C)O1 [Compound 9, (2S,6R)-4-(3-(4-Fluorophenyl)imidazo[1,2-b]pyridazin-6-yl)-2,6-dimethylmorpholine] | moderate kinase inhibition | 
C[C@@H]1CN(c2ccc3ncc(-c4ccncc4)n3n2)C[C@H](C)O1 [Compound 17, (2S,6R)-2,6-Dimethyl-4-(3-(pyridin-4-yl)imidazo[1,2-b]pyridazin-6-yl)morpholine] | moderate kinase inhibition | 
C[C@@H]1CN(c2ccc3ncc(-c4ccc5[nH]nc(C6CC6)c5c4)n3n2)C[C@H](C)O1 [Compound 26, (2S,6R)-4-(3-(3-Cyclopropyl-1H-indazol-5-yl)imidazo[1,2-b]pyridazin-6-yl)-2,6-dimethylmorpholine] |  | affinity for PKAC alpha (PKAC alpha): low affinity; inhibition of kinase anti-targets (kinase anti-targets): minimal inhibition; levels of phosphorylated TAK1 (S412) compared to DMSO control [1]: successful in reducing levels of phosphorylated TAK1 (S412)
CNC(=O)c1ccc(-c2cnc3ccc(N4C[C@@H](C)O[C@@H](C)C4)nn23)cc1 [Compound 13, 4-(6-((2S,6R)-2,6-dimethylmorpholino)imidazo[1,2-b]pyridazin-3-yl)-N-methylbenzamide] | moderate kinase inhibition | 
C[C@@H]1CN(c2ccc3ncc(-c4ccc(F)c(C#N)c4)n3n2)C[C@H](C)O1 [Compound 16, 5-(6-((2S,6R)-2,6-Dimethylmorpholino)imidazo[1,2-b]pyridazin-3-yl)-2-fluorobenzonitrile] | moderate kinase inhibition | 
C[C@@H]1CN(c2ccc3ncc(-c4ccccc4)n3n2)C[C@H](C)O1 [Compound 5, (2S,6R)-2,6-Dimethyl-4-(3-phenylimidazo[1,2-b]pyridazin-6-yl)morpholine] | negligible kinase inhibition | 
C[C@@H]1CN(c2ccc3ncc(-c4cccnc4)n3n2)C[C@H](C)O1 [Compound 18, (2S,6R)-2,6-Dimethyl-4-(3-(pyridin-3-yl)imidazo[1,2-b]pyridazin-6-yl)morpholine] | negligible kinase inhibition | 
C[C@@H]1CN(c2ccc3ncc(-c4ccc(CC#N)cc4)n3n2)C[C@H](C)O1 [Compound 14, 2-(4-(6-((2S,6R)-2,6-Dimethylmorpholino)imidazo[1,2-b]pyridazin-3-yl)phenyl)acetonitrile] | moderate kinase inhibition | 
